Experimental data collected from several papers.
Protocols differ between the studies behind these lines. pIC50: −log10 of the molar value.
Cell line: HepG2
Observed: cell growth or viability

The pIC50 of c1ccc2[nH]c(-c3ccncc3)nc2c1 is reported as 4.06 (MTT; 48 h).
The pIC50 of O=C(NCCc1ccccc1)NNC(=O)c1ccc(Nc2nccc(-c3cccnc3)n2)cc1 is reported as 5.26 (MTT).
With O=[N+]([O-])c1ccc(Cn2cc(Cn3c4ccccc4c4nc5ccccc5nc43)nn2)cc1 the pIC50 was < 4.00 (MTT; 24 h).
CCN(CC)CCn1cccc1/C=N/NC(=O)Nc1cc2c(Nc3ccc(F)c(Cl)c3)ncnc2cc1O[C@H]1CCOC1 gave a pIC50 of 6.27 (MTT; 72 h).
With Oc1c(I)cc(I)c2cccnc12 the pIC50 was 4.10 (MTT; 48 h).
The pIC50 of Nc1ccc(-c2csc(Nc3ccc4c(O)ncnc4c3)n2)cc1 is reported as 4.82 (MTT).
CC(=O)OCCOC(=O)[C@]1(C)CC[C@]2(C)CC[C@]3(C)C4=CC=C5C(=CC(=O)C(O)=C5C)[C@]4(C)CC[C@@]3(C)[C@@H]2C1 has a pIC50 of 5.59 (MTT; 48 h).
The pIC50 of Cc1ccc2nc(-c3ccc(Cl)cc3Cl)[nH]c2c1 is reported as 4.51 (MTT; 48 h).
With O=C(N/N=C/CN1CCCC1)Nc1cc2c(Nc3ccc(F)c(Cl)c3)ncnc2cc1O[C@H]1CCOC1 the pIC50 was 5.68 (MTT; 72 h).
For Cc1ccc2nc(-c3ccncc3)[nH]c2c1, the pIC50 was 4.28 (MTT; 48 h).
Cc1cc(=O)oc2ccc(-c3cc(-c4cccc(Cl)c4)nc(N)n3)c(O)c12 has an IC50 of > 128 µg/mL (MTT; 72 h).
COc1cccc2c1C(=O)c1c(O)c3c(c(O)c1C2=O)C[C@@](O)(C(=O)CO)C[C@@H]3O[C@H]1C[C@H](N)[C@H](O)[C@H](C)O1 has a pIC50 of 6.43 (SRB).
The pIC50 of C=CCn1c(-c2ccc(OC)c(OC)c2)nc2ccccc21 is reported as 4.27 (MTT).
The pIC50 of COc1cc2ncnc(Nc3ccc(F)c(Cl)c3)c2cc1NC(=O)N/N=C/c1cccn1CCCN1CCCCC1 is reported as 6.51 (MTT; 72 h).
With Nc1nc(-c2ccc(NC(=O)Nc3cc(Br)cc(Br)c3)cc2)c[nH]1 the pIC50 was 4.32 (XTT; 24 h).
CN1CCN(C/C=N/NC(=O)Nc2cc3c(Nc4ccc(F)c(Cl)c4)ncnc3cc2O[C@H]2CCOC2)CC1 has a pIC50 of 5.48 (MTT; 72 h).
The pIC50 of C[C@H]1O[C@@H](n2cc(F)c(=O)[nH]c2=O)[C@H](O)[C@@H]1O is reported as < 4.30 (CCK-8; 48 h).
For Cc1cc(C)cc(NC(=O)NNC(=O)c2ccc(Nc3nccc(-c4ccccn4)n3)cc2)c1, the pIC50 was 4.69 (MTT; 24 h).
COC(=O)CN=c1scc(-c2ccccc2)n1-c1ccccc1C has a pIC50 of 4.10 (MTT; 72 h).
With COc1cccc(-c2nc3ccccc3n2Cc2ccccc2)c1 the pIC50 was 4.39 (MTT).
For COc1cc2ncnc(Nc3ccc(F)c(Cl)c3)c2cc1NC(=O)N/N=C/c1cccn1CCCN1CCCC1, the pIC50 was 7.22 (MTT; 72 h).
With COc1cc2c(Nc3ccc(NC(=O)c4ccccc4)cc3)ncnc2cc1OCCCN1CCOCC1 the pIC50 was 5.48 (MTS; 48 h).
Oc1ncnc2cc(Nc3nc(-c4ccccc4)cs3)ccc12 has a pIC50 of 4.93 (MTT).
O=C(NNC(=O)c1ccc(Nc2nccc(-c3ccccn3)n2)cc1)NC1CCCC1 gave a pIC50 of < 4.40 (MTT).
For COc1ccc(Nc2nc(-n3nc(C)cc3C)nc(-n3nc(C)cc3C)n2)cc1, the pIC50 was 5.27 (MTT; 72 h).
COc1ccc(-c2nc3ccccc3[nH]2)cc1O gave a pIC50 of 4.19 (MTT; 48 h).
CC1=C(O)C(=O)C=C2C1=CC=C1[C@@]2(C)CC[C@@]2(C)[C@@H]3C[C@](C)(C(=O)OCCCN4C(=O)C5C=CC=CC5C4=O)CC[C@]3(C)CC[C@]12C (stereo partly shown) has a pIC50 of 5.90 (MTT; 48 h).
With Fc1ccc(-c2nc3ccccc3n2Cc2ccccc2)cc1 the pIC50 was 4.34 (MTT).
With Cc1cc(=O)oc2ccc(-c3cc(-c4ccccc4)nc(N)n3)c(O)c12 the IC50 was > 128 µg/mL (MTT; 72 h).
The pIC50 of CCN(CC)C/C=N/NC(=O)Nc1cc2c(Nc3ccc(F)c(Cl)c3)ncnc2cc1O[C@H]1CCOC1 is reported as 5.62 (MTT; 72 h).
With CC1=C(O)C(=O)C=C2C1=CC=C1[C@@]2(C)CC[C@@]2(C)[C@@H]3C[C@](C)(C(=O)OCCCCCCCO)CC[C@]3(C)CC[C@]12C the pIC50 was 5.14 (MTT; 48 h).
CN1CCN(CCn2cccc2/C=N/NC(=O)Nc2cc3c(Nc4ccc(F)c(Cl)c4)ncnc3cc2O[C@H]2CCOC2)CC1 has a pIC50 of 6.82 (MTT; 72 h).
With O=c1c(O)c(-c2ccc(O)cc2)oc2cc(O)cc(O)c12 the pIC50 was 4.46 (WST-1; 48 h).
For COc1cc(/C=C/C(=O)c2ccc(NC(=O)c3ccccc3CN3C(=O)c4ccccc4C3=O)cc2)cc(OC)c1OC, the pIC50 was 5.79 (MTT; 72 h).
For CC(=O)O[C@@]12CO[C@@H]1C[C@H](O)[C@@]1(C)C(=O)[C@H](O)C3=C(C)[C@@H](OC(=O)[C@H](O)[C@@H](NC(=O)OC(C)(C)C)c4ccccc4)C[C@@](O)([C@@H](OC(=O)c4ccccc4)[C@H]21)C3(C)C, the pIC50 was 6.96 (CCK-8; 72 h).
For COc1cccc2c1C(=O)c1c(O)c3c(c(O)c1C2=O)C[C@@](O)(C(=O)CO)C[C@@H]3O[C@H]1C[C@H](N)[C@H](O)[C@H](C)O1, the pIC50 was 7.00 (MTT; 48 h).
O=[N+]([O-])c1ccc(-c2nc3ccccc3n2Cc2ccccc2)cc1 gave a pIC50 of 5.11 (MTT).
The pIC50 of Nc1ncnc2c1ncn2[C@@H]1O[C@H](CO)[C@@H](O)[C@H]1O is reported as 4.26 (WST-1; 48 h).
With COc1cc2ncnc(Nc3ccc(F)c(Cl)c3)c2cc1NC(=O)N/N=C/c1cccn1CCN1CCN(C)CC1 the pIC50 was 6.66 (MTT; 72 h).
For Cc1ccc2c(Cl)cc(Cl)c(O)c2n1, the pIC50 was < 4.00 (MTT; 48 h).
